Compound activity: PubChem BioAssay, several laboratories
Shown are actives, neighbours in structure and some others; about 0.86% of the full set was active somewhere.
CXCR6 inh = CXCR6 (human) receptor inhibition | AID 602244 | CHO-K1 PathHunter CXCR6 beta-arrestin, luminescence | inhibition, % at 20 µM | O00574 | 0.36% of 360,000 active; in the data active = inhibition above about 34%, passing the limit was not always enough;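 note: antagonist mode with CXCL16 agonist at 10 nM final; 0% = 10 nM CXCL16 with DMSO and 100% = unstimulated wells without agonist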
hiPSC survival = enhancers of human iPSC single-cell survival; 0.044% of 360,000 active; survival enhancement, % at 20 µM; hiPSC single-cell survival, ATPlite luminescence; 100% = ROCK inhibitor wells, 0% = DMSO; in the data active = survival enhancement above about 18%;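 note: cells exposed to compounds for 16 hours before the ATP read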
DAGLB inhibitor = diacylglycerol lipase beta (human) inhibition; Q8NCG7; HEK293T DAGLB membrane lysate, EnzChek fluorogenic substrate; inhibition, % at 5.17 µM; 0.059% of 340,000 active; AID 504411; in the data active = inhibition above about 34%;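 note: 0% = enzyme with vehicle and 100% = wells lacking enzyme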
APJ antag = APJ receptor antagonism. CHO-K1 APJ beta-arrestin complementation, luminescence. inhibition, % at 20 µM. 0.32% of 330,000 active. AID 2521;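 active = inhibition above about 40% at 20 µM, limit read from the data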;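 note: cells challenged with 10 nM apelin-13 agonist together with compound; plate controls were apelin-13 plus DMSO wells for no effect and DMSO wells lacking apelin-13 for full effect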
APJ agonist = activates the human apelin receptor APJ; CHO-K1 APJ PathHunter beta-arrestin, luminescence; 0% DMSO wells, 100% apelin; activation, % at 20 µM; 0.11% of 330,000 active; P35414;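 active = activation more than six SD over the plate average, tested at 20 µM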;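 note: 0% = DMSO alone and 100% = apelin-13 at 10 nM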
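Assay system: CHO-K1 cells stably expressing ProLink-tagged human APJ and arrestin–beta-gal acceptor. Compound dosing: 20 µM single point, 1% DMSO. Times: 16-18 h seeding, 90 min dark compound exposure, 60 min detection. Detection: beta-gal luminescence. Evaluation: APJ–arrestin association signal. Controls: negative DMSO alone, positive Apelin-13 at 10 nM.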
CCR6 antagonist = CCR6 (human) receptor antagonism | P51684 | CHO-K1 CCR6 PathHunter beta-arrestin, luminescence, CCL20-stimulated | inhibition, % at 20 µM | 0.49% of 340,000 active | AID 493098;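 active = compounds whose inhibition of the agonist-driven luminescence signal at 20 µM reaches about 50%, limit read from the data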;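 note: cells stimulated with CCL20 at 14 nM final; plate controls were DMSO with CCL20 for no effect and DMSO without agonist for full effect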
An asterisk follows results filed as active; nt = not tested or not shown.

SMILES	CXCR6 inh	hiPSC survival	DAGLB inhibitor	APJ antag	APJ agonist	CCR6 antagonist
O=C1NC(=O)C(=Cc2ccc(-c3ccc(Cl)cc3)o2)C(=O)N1	50.1*	1.6	4.6	-2.4	23.9	71.2*
O=C(CN1CCN(C(=O)COc2cccc(F)c2)CC1)Nc1ccc(Cl)c(C(F)(F)F)c1	-9.8	0.3	1.3	-3.5	2.1	-0.7
Cc1csc(=N)n1Cc1ccccc1	4.1	0.0	-0.1	-1.6	-1.7	0.6
C=C1[C@@H](C)[C@H]2[C@H](Cc3ccccc3)NC(=O)[C@]23OC(=O)/C=C/[C@H](O)CCC[C@@H](C)C/C=C/[C@H]3[C@@H]1O	-1.9	40.1*	2.2	11.2	22.2	-4.3
CCCCOC1OCN(C2CCCCC2)CC1(C)C (configuration not stated)	-4.4	1.7	-2.6	nt	nt	nt
CC[C@@H](CO)C1CC2NC3CC4(c5ccccc5N(C)[C@@H]24)C(O)C31 (some centres not stated)	-5.1	-2.0	2.0	-17.9	-3.5	11.0
CN1C(=O)C(=Cc2ccc(N3CCOCC3)o2)C(=O)N(C)C1=S	3.0	-1.2	4.2	42.5*	-4.7	57.4*
COC(=O)C1=C(c2ccc(-c3ccccc3)c(F)c2)C[C@@H]2CC[C@H]1N2C(=O)N1CCC(C)CC1	41.4*	2.7	-19.1	13.6	-3.7	28.3
ON1C2CCCCC2N(O)C1c1ccccc1F (configuration not stated)	23.5	4.4	-2.6	24.1	-8.1	80.3*
CC12CCCCC1N(O)CN2O (configuration not stated)	5.2	1.8	-1.8	17.6	-1.4	60.4*
CC1CCN(C(CC(=O)c2ccccc2)C(=O)c2ccccc2)CC1 (configuration not stated)	30.4	-0.5	-1.1	nt	nt	65.3*
C=C(C)Cn1c(=O)n(CC2CS2)c2ccccc21 (configuration not stated)	-21.8	-0.1	-0.7	4.3	-2.6	2.4
O=C1C(=O)c2cccc3cccc1c23	43.7*	0.8	1.0	62.6*	-12.7	67.2*
C[C@H]1C/C=C/[C@H]2[C@H](O)[C@H](C)[C@@](C)(O)[C@H]3[C@H](Cc4ccccc4)NC(=O)[C@]32[C@H](O)/C=C/[C@](C)(O)C1	-4.9	0.5	nt	8.7	-1.4	4.2
O=C(NCCO)c1nsnc1NCCCl	-0.2	2.2	-0.1	6.7	-2.0	-0.1
CN1/C(=C\C=C2C(=O)NC(=O)NC2=O)C(C)(C)c2ccccc21	-2.4	-0.4	-27.6	22.1	-1.8	10.0
O=C(Cn1c(=O)n(CC2CS2)c2ccccc21)N1CCCCCC1 (configuration not stated)	-5.4	-0.5	-1.3	8.4	-5.5	61.9*
CN1/C(=C\C=C\C2=[N+](C)c3ccc4ccccc4c3C2(C)C)C(C)(C)c2ccccc21	nt	nt	nt	42.6*	-4.9	nt
Cc1cccc(C)c1-n1nnnc1C(CCc1ccccc1)N1CCC2(CC1)C(=O)NCN2c1ccccc1 (configuration not stated)	-3.6	0.1	nt	nt	nt	nt
CN1CC(C(=O)c2ccc(Cl)cc2)C(c2ccccc2F)C1 (configuration not stated)	7.5	2.6	0.8	7.1	-3.5	13.1
CN1CC=C(/C=C/c2ccc(-c3ccccc3)cc2)CC1	nt	nt	nt	14.0	-1.0	20.7
O=C1C=CC(=O)C=C1	-4.0	-1.3	2.8	-2.5	-1.4	78.9*
C=C1C(=O)OC2CC(C)C3C=CC(=O)C3(C)C(O)C12 (configuration not stated)	28.8	50.0*	1.8	nt	nt	46.6
C=C1C(C)C2C(Cc3ccccc3)NC(=O)C23C(OC(C)=O)C=CC(C)(O)CC(C)CC=CC3C1O (configuration not stated)	-1.6	60.4*	0.7	nt	nt	28.0
CCN1/C(=C/C=C/C2=[N+](CC)c3ccccc3C2(C)C)C(C)(C)c2ccccc21	55.9*	-3.1	-78.0	nt	nt	nt
Cc1nc2cc(OC(=O)N(C)Cc3cccc(-c4ccncc4)c3)ccc2s1	-6.6	-0.3	nt	nt	nt	nt
CC1(C)N(O)C2CCCCC2N1O (configuration not stated)	-1.3	-1.5	-0.3	-13.4	-3.0	13.2
